B1: tRNA (parent)
chain: GUUCCGUUGGCGUAAUGGUAACGCGUCUCCCUCCUAAGGAGAAGACUGCGGGUUCGAGUCCCGUACGGAACG

Fewer inactive variants are shown than the library holds. Some results are limits rather than exact numbers.

In the series the parent is B1. Description: yeast fitness relative to wild type (ratio to wild type); higher = fitter; tRNA-Arg(CCU), competitive growth, 37 C, YPD. The method in brief:
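The tRNA-Arg(CCU) gene variants were made by chemical synthesis with a 3% per-site mutation rate at 69 sites and inserted at the native genomic locus of Saccharomyces cerevisiae. After pooling, the strains were competed in YPD at 37°C for 24 hours in six parallel replicates. Gene amplicons from the start population and each end population were read by 100-nucleotide paired-end sequencing, and Darwinian fitness relative to wild type was taken from genotype frequency changes. Genotypes needed ≥ 100 starting reads, and estimates < 0.5 were set to 0.5.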
Regarding C4G U28G C30A A42G A43C C61G, the yeast fitness is no more than 0.5.
For the variant C24U G44C G58C, the yeast fitness was 0.995.
Take C4U G10A G23C C49A G68C: the yeast fitness was no more than 0.5.
Consider G6C U53A C61U, for which the yeast fitness is no more than 0.5.
For G6A C31G C55U, the yeast fitness was 0.537.
Regarding C5A C34G A43C, the yeast fitness is no more than 0.5.
Consider C11G G12C C33U C60U, for which the yeast fitness was no more than 0.5.
For C46G G50A the value was 1.04.
Consider A14U A37C G44A, for which the yeast fitness was 0.757.
For A14U U19A C60G A70G, the yeast fitness amounted to 0.531.
For C11U C24U G44C C49A A69C, the yeast fitness is no more than 0.5.
C4U G52A: the yeast fitness came to 0.727.
With U2A G18A G44C, the yeast fitness was no more than 0.5.
For the variant C4G A21U A36C C61A, the yeast fitness turned out to be 0.615.
Regarding U7G G52A, the yeast fitness is 0.723.
A42G A70G: the yeast fitness came to 0.693.
For U26G A69U the value was 0.919.
As to C11U A45G U59A, the yeast fitness stood at 0.526.
For C30A C34A the value was 0.76; for C4U U35C A42G, 0.581.
G6C G50C U53C C55U: the yeast fitness is no more than 0.5.
In the case of C11G C33A A40G C62A G67C, the yeast fitness was no more than 0.5.
Consider A20U A40U C46A, for which the yeast fitness turned out to be 0.613.
Consider C11U A15U C27U C60G, for which the yeast fitness amounted to 0.563.
With U16C C29G C49U, the yeast fitness was 0.535.
Consider C27U C31A A57U, for which the yeast fitness was no more than 0.5.
In the case of C11G G12A A42U, the yeast fitness was no more than 0.5.
As for U13G C66U, the yeast fitness worked out at 0.818.
As for C30G U47C C66U, the yeast fitness is 0.634.
C46G A65C G67A: the yeast fitness came out at 0.732.
For the variant C5U U16A C34A G63A, the yeast fitness was no more than 0.5.
Regarding C4U G6A A14C A65C, the yeast fitness was no more than 0.5.
Consider C22A C30U C34G A70U, for which the yeast fitness was no more than 0.5.
C11G U16A C31A A42G: the yeast fitness turned out to be 0.573.
In the case of C24U C33G U53C C55U A70G, the yeast fitness was no more than 0.5.
Take U19C A37C G63A: the yeast fitness is no more than 0.5.
With A20G G23A G38C G63A C66A, the yeast fitness is no more than 0.5.
In the case of U3A A45U C46G G52A G68C, the yeast fitness is no more than 0.5.
G18A G50C C55G: the yeast fitness is no more than 0.5.
Take G51C A65U: the yeast fitness is 0.597.
For U3G G23A A36U A43G C61A A70G, the yeast fitness was no more than 0.5.
For A36G C46U A57C, the yeast fitness was no more than 0.5.
For G10A A14C C34U A42G A65U G68A the value was no more than 0.5.
For the variant C22G G51C, the yeast fitness was found to be 0.738.
G10C U16C A20G: the yeast fitness was no more than 0.5.
On to C24U U32A C33G C60U A69G, for which the yeast fitness is no more than 0.5.
For G38A A40C G56A C60U C61G G67U, the yeast fitness was no more than 0.5.
As for A36G U47A A69C, the yeast fitness came to 0.68.
As for U2G C11A A14C C34A, the yeast fitness was no more than 0.5.
For the variant A15U C22U G44C, the yeast fitness is no more than 0.5.
Regarding A36U A43G, the yeast fitness came to 0.745.
On to C4G C24U A69U, for which the yeast fitness worked out at 0.652.
For C5G U8C C11G C31G the value was no more than 0.5; for A21G C30U G68C, 0.582.
In the case of C4A C27G U32C A36G A57G G58A C62U A70U, the yeast fitness is no more than 0.5.
For the variant C30A C46U G52C C66U, the yeast fitness was no more than 0.5.
In the case of G12A C30A A70U, the yeast fitness stood at 0.759.
As to C5G A20G C22G C29G G63C A69U, the yeast fitness amounted to 0.527.
As for G6A A65C A70U, the yeast fitness is 0.712.
As for A14G U16G C29G G58A, the yeast fitness is no more than 0.5.
For U8A A15C the value was 0.631; for U8C C30G C49A G67A G68A, no more than 0.5; for C11A C60A, no more than 0.5.
As to C4A A20G C34U, the yeast fitness is no more than 0.5.
Regarding C11U A45C G51A, the yeast fitness turned out to be 0.611.
Regarding A20C A21G G58C, the yeast fitness was found to be 0.698.
For the variant G39C C60G A70U, the yeast fitness was 0.524.
For C30G A40C C55G, the yeast fitness was 0.624.
As for C11A A43G G50C, the yeast fitness was no more than 0.5.
For U19C A45C G68C the value was no more than 0.5.
Regarding G12A G18A C27U C46U G48A, the yeast fitness is no more than 0.5.
For C4G C27G C30G C49U C60U G63C, the yeast fitness is 0.562.
As to C27G A36G C61A A65U, the yeast fitness is no more than 0.5.
As for C60U G67U, the yeast fitness came to 0.678.
For A15C C24G A45G G52A C60A the value was no more than 0.5; for C29G C55G A57G A70C, no more than 0.5.
As to C5G A45C C66G, the yeast fitness was no more than 0.5.
Consider U7C A57C, for which the yeast fitness came to 0.612.
As for A20U C33U G38C A40U G44C G51C C60U, the yeast fitness came to 0.558.
As to U2C C24G U26G C34A A36C, the yeast fitness was no more than 0.5.
Consider G17C C24A U32C U47A G67C, for which the yeast fitness is no more than 0.5.
Regarding G18C A36U, the yeast fitness amounted to 0.551.
For A15G C31A U54C the value was no more than 0.5; for U7C G58A, 1.06; for C5U A15C U32A G52C C62G U64C, no more than 0.5.
For A15C G23A C24G C46G C55G the value was no more than 0.5; for C24G G50U, 0.544.
Consider U19C, for which the yeast fitness came to 0.972.
In the case of A15G G58C G68A, the yeast fitness was 0.593.
Consider U8A A45G A65U, for which the yeast fitness was no more than 0.5.
For the variant U28A C60U, the yeast fitness amounted to 0.64.
C5G C60U C62G: the yeast fitness came out at 0.634.
For A20G C31G C46G G50A G67C the value was no more than 0.5.
Regarding G9A U35C A42U G63A, the yeast fitness was no more than 0.5.
Consider G6A A15C C29A C66U, for which the yeast fitness is no more than 0.5.
On to G6A U53C, for which the yeast fitness came to 0.82.
As for C5U C49U A65C, the yeast fitness was 0.745.
As to C4U G23C C49A G68C, the yeast fitness was no more than 0.5.
With U19C C33A, the yeast fitness turned out to be 0.636.
With C4G A43G, the yeast fitness is 0.729.
On to A15G C30G A37C C49U G63A, for which the yeast fitness was no more than 0.5.
With U3A A20U A37G, the yeast fitness was 0.608.
For the variant G17C C34A U59C, the yeast fitness worked out at 0.542.
Regarding C27U C34U U35C U47C U53G A69U, the yeast fitness was no more than 0.5.
As for C27U U47C, the yeast fitness was found to be 0.975.
In the case of C11G C27G C55A, the yeast fitness is no more than 0.5.
G6A G9A C11G C24G U32A G52C: the yeast fitness was no more than 0.5.
For C5G A15G C27G U28A U32A A45G C46U, the yeast fitness amounted to 0.573.
For A14U C24A C30U A37G the value was no more than 0.5; for G6C C46A, 0.951; for C11U C33G C60A, no more than 0.5.
With U54C C61U, the yeast fitness stood at 0.868.
A14U C22G C60G: the yeast fitness is no more than 0.5.
For C5U A36G A65G A70C, the yeast fitness is no more than 0.5.
Take U2A U47C: the yeast fitness is 1.08.
For the variant C5U A14C A21G C30G C34U G39A C55U, the yeast fitness is no more than 0.5.
Regarding C11U U28C A40C G50C A70C, the yeast fitness is no more than 0.5.
As to A20G A21U A36G A40C C55U, the yeast fitness was no more than 0.5.
For C34G A42C C55A C60U the value was no more than 0.5; for G18A G52A C55G, 0.571.
As for C24U U47A C66U, the yeast fitness was no more than 0.5.
Turning to C4U U26C, the yeast fitness is 1.04.
With U19G U32A, the yeast fitness stood at 0.735.
On to U28C G51A U59A A65C, for which the yeast fitness is no more than 0.5.
Take C5G U8G A14G A43C G48A: the yeast fitness was found to be 0.544.
On to C29A C49U C62U, for which the yeast fitness was 0.562.
On to C5G G39A U47G C49G C66U A69C, for which the yeast fitness stood at 0.57.
Take C22G C34U C46A: the yeast fitness is no more than 0.5.
For the variant A21U G25C A43G A65G, the yeast fitness worked out at 0.609.
For C4G A15U C34G A36C, the yeast fitness is no more than 0.5.
On to A20C A40U A43C, for which the yeast fitness worked out at 0.699.
Take A15U C27U G39A G48A: the yeast fitness was no more than 0.5.
As to U16C G18A C34G G39A C62A, the yeast fitness is no more than 0.5.
C11A U35A: the yeast fitness turned out to be 0.535.
On to G9C A40U, for which the yeast fitness is 0.756.
Regarding C22U C30G, the yeast fitness was 0.515.
As for C31G C49G C62U G67C, the yeast fitness was no more than 0.5.
For the variant C46U A65C C66U, the yeast fitness turned out to be 0.721.
As for C11U A21U U35A A36U, the yeast fitness is no more than 0.5.
On to G17C C24A U47A G67C, for which the yeast fitness amounted to 0.569.
With U28A C29G A57C G67A, the yeast fitness was no more than 0.5.
In the case of G17A C22U U32A C34U A37G A40U A69U, the yeast fitness was no more than 0.5.
As for G25A G39C, the yeast fitness turned out to be 0.755.
For C49A C62U A65G the value was no more than 0.5; for C4G C5U A37G C62U, no more than 0.5.
In the case of C11A G25C U28A A40U, the yeast fitness turned out to be 0.752.
As to C5G U8A C62A A69U, the yeast fitness is no more than 0.5.
On to U7G A40U A69C, for which the yeast fitness was determined as 0.731.
As to C27U A37U C66U, the yeast fitness stood at 0.542.
U2A G6C U16C C24U A36G: the yeast fitness was no more than 0.5.
For the variant A14U G68A, the yeast fitness is 0.721.
For U3C C31U C66U the value was 0.898.
As for A21U C22G C33U, the yeast fitness turned out to be 0.572.
Take C4A G18A U59G: the yeast fitness was 0.657.
Take G6C A15C A21C C34U A37U A57U: the yeast fitness was no more than 0.5.
On to A14C U32G, for which the yeast fitness was 0.752.
C5U C33G C55U: the yeast fitness is no more than 0.5.
As to C4A C27U C33U A36U G63C, the yeast fitness was no more than 0.5.
For U3A C27U G41C U64C A70C the value was 0.896.
As for A45C U47C, the yeast fitness came out at 0.951.
Turning to C11U C34A G41C A42G, the yeast fitness was no more than 0.5.
For U2G G18A C49U G52A G68C, the yeast fitness was no more than 0.5.
For the variant U7C C29A U32C C60A, the yeast fitness was no more than 0.5.
Consider C11U G52C G67C, for which the yeast fitness is no more than 0.5.
For C5A C27U the value was 0.815; for C5G U28G G38C C62G, no more than 0.5; for G41A U59A A65C G67U, no more than 0.5.
